Laboratory results taken from PubChem BioAssay.
The source made the active and inactive calls.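 The calls were made as follows, unless noted: active = growth inhibition above 25% in both replicates, a cutoff set 3 SD above the mean; inconclusive = above 25% in only one replicate; inactive = the rest.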

assay: OD615 S. cerevisiae growth inhibition, permissive medium, pilot counter-assay, permissive growth control for S. cerevisiae lifespan shortening project (AID 705); conditions: OD615, 24 h, at 10 µM, active compounds read high
Method in brief: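 System – S. cerevisiae with engineered DeaD lifespan system · Buffer or medium – SC raffinose/galactose permissive medium · Schedule – cells pre-grown 4 h, then 24 h compound exposure, 30 °C humidified · Technique – culture turbidity as optical density at 615 nm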

Row | Structure (SMILES) | growth inhibition
1 | Cc1ccc(S(=O)(=O)NC2OC(=O)C(Cl)=C2Cl)cc1 (stereo not drawn) | -17.3% (inactive)
2 | O=C(Nc1ccccc1)OCCOc1ccccc1 | -9.16% (inactive)
3 | COC(=O)C1=C(C)N(C)C(C)=C(C(=O)OC)C1c1cccc(Br)c1 | -16.7% (inactive)
4 | CCC(C)NS(=O)(=O)c1ccc(NC(=O)c2c(-c3ccccc3)noc2C)cc1 (stereo not drawn) | -6.46% (inactive)
5 | CN(C)S(=O)(=O)c1ccc(NC(=O)C2COc3ccccc3O2)cc1 (stereo not drawn) | -9.66% (inactive)
6 | Cc1cc(C)cc(N(CC(=O)Nc2c(C)n(C)n(-c3ccccc3)c2=O)S(C)(=O)=O)c1 | -11.3% (inactive)
7 | CCOC(=O)C1CCCN(C(=O)Cn2ncc3c(=O)oc4ccc(C)cc4c32)C1 (stereo not drawn) | -11.9% (inactive)
8 | Cn1c(=O)c2c(nc(-n3ccnc3)n2Cc2ccc(Cl)cc2Cl)n(C)c1=O | -10.2% (inactive)
9 | CCOC(=O)c1ccc(NC(=O)C2CCN(S(=O)(=O)c3ccccc3)CC2)cc1 | -12.1% (inactive)
10 | COc1ccc(-c2c(C)oc3c(CN4CCCCC4C)c(O)ccc3c2=O)cc1OC (stereo not drawn) | -13.7% (inactive)
11 | CCCC(=N)C1=C(O)CC(CC(C)SCC)CC1=O (stereo not drawn) | -5.42% (inactive)
12 | NC(=O)C1CCN(C(=O)c2ccc(CS(=O)(=O)c3c(Cl)cccc3Cl)o2)CC1 | -1.46% (inactive)
13 | CC(C)Sc1nc2c(cnn2-c2ccc(F)cc2)c(=O)[nH]1 | -8.33% (inactive)
14 | COc1ccc(C(=O)Nc2ccc(S(=O)(=O)N3CCCCC3C)cc2)c(OC)c1OC (stereo not drawn) | -3.56% (inactive)
15 | COc1ccccc1N1CCN(Cc2cc(Br)c(O)c3ncccc23)CC1 | 96.8% (active)
16 | CCc1nc(N(CC)CC)c2oc3ccccc3c2n1 | -2.86% (inactive)
17 | Cc1cc(NC(=O)c2cc(CC(C)C)on2)no1 | -5.71% (inactive)
18 | CCOC(=O)CNC(=O)c1cn(CC(C)C)c(=O)c2cc(OC)c(OC)cc12 | -5.46% (inactive)
19 | Nc1c(C(=O)c2ccc(Br)s2)oc2ccccc12 | -9.21% (inactive)
20 | CCn1c(N)nc2c1c(=O)n(C)c(=O)n2C | 4.48% (inactive)

Row | Structure (SMILES) | growth inhibition
21 | COc1ccc(CNC(=O)CS(=O)Cc2nc(-c3ccccc3C)oc2C)cc1 (stereo not drawn) | -3.65% (inactive)
22 | CCNC(=O)Cc1ccc(NS(=O)(=O)c2ccc(F)cc2)cc1 | -7.1% (inactive)
23 | CCc1ccc(-c2nc(CN3CCCC(C(=O)O)C3)c(C)o2)cc1 (stereo not drawn) | 2.06% (inactive)
24 | Cc1nnc(SCCC(C)C)[nH]c1=O | -1.1% (inactive)
25 | O=C(Cn1c(S(=O)(=O)Cc2ccccc2)nc2ccccc21)N1CCCCC1 | -5.32% (inactive)
26 | COc1cc(C(=O)NCc2ccco2)c(Br)c(OC)c1OC | -1.05% (inactive)
27 | COc1ccc(O)c(-c2[nH]ncc2C(=O)c2ccccc2)c1 | -14.7% (inactive)
28 | Cc1ccc(Cl)cc1NC(=O)COC(=O)C1CCCC1 | -22% (inactive)
29 | Cc1cc(NCc2ccco2)nc2cc(O)ccc12 | -11.9% (inactive)
30 | CC(=O)c1c(N2CCN(c3ccccc3)CC2)nc(=S)n(-c2ccccc2)c1C | 3.6% (inactive)
31 | O=C(CSCC(=O)N1CCOCC1)Nc1nc(-c2ccc3c(c2)OCO3)cs1 | -15% (inactive)
32 | Cc1ccc(C(=O)N2CCN(C3CCCCC3)CC2)s1 | -3.88% (inactive)
33 | CC1=C(C(=O)OCc2ccccc2)C(c2ccco2)C2=C(CC(C)(C)CC2=O)N1 (stereo not drawn) | -13.1% (inactive)
34 | COC(=O)C1Sc2[nH]c(=O)sc2C(c2ccc(Cl)cc2)C1C(=O)OC (stereo not drawn) | -14.8% (inactive)
35 | CC12C(=O)N(c3ccccn3)C(=O)C1C1C=CC2C1 (stereo not drawn) | -13.3% (inactive)
36 | c1ccc(Cn2ncc3c(N4CCCCC4)ncnc32)cc1 | -0.96% (inactive)
37 | CCOc1ccccc1Nc1nnc(C)c(=O)[nH]1 | -5.5% (inactive)
38 | CCOCCCNC(=O)C(c1ccc(OC)cc1)N(Cc1ccc2c(c1)OCO2)C(=O)CNC(C)=O (stereo not drawn) | -6.78% (inactive)
39 | CCCCC(CC)C(=O)NCCc1ccc(S(N)(=O)=O)cc1 (stereo not drawn) | -2.48% (inactive)

assay: Restrictive medium S. cerevisiae growth inhibition, OD615, pilot screen of yeast lifespan reduction project, restrictive growth control (AID 706;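 active = growth inhibition above a set limit, 3 SD over mean compound inhibition, in both replicates, cut at about 43% in these data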;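 also: modified DeaD lifespan yeast strain shifted to restrictive glucose medium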); conditions: OD615, 48 h, at 10 µM, active compounds read high
Method in brief: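 Material: engineered S. cerevisiae DeaD strain / Medium: glucose-based CSMM-D restrictive medium / Compound: single dose of 10 µM compound final, 0.25% DMSO / Timing: 4 h pre-incubation, 48 h exposure at 30 °C / Technique: OD615 absorbance reading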

Row | Structure (SMILES) | growth inhibition
40 | Cc1ccc(S(=O)(=O)NC2OC(=O)C(Cl)=C2Cl)cc1 (stereo not drawn) | 10.1% (inactive)
41 | O=C(Nc1ccccc1)OCCOc1ccccc1 | 4.62% (inactive)
42 | COC(=O)C1=C(C)N(C)C(C)=C(C(=O)OC)C1c1cccc(Br)c1 | 0.915% (inactive)
43 | CCC(C)NS(=O)(=O)c1ccc(NC(=O)c2c(-c3ccccc3)noc2C)cc1 (stereo not drawn) | -11% (inactive)
44 | CN(C)S(=O)(=O)c1ccc(NC(=O)C2COc3ccccc3O2)cc1 (stereo not drawn) | -10.9% (inactive)
45 | Cc1cc(C)cc(N(CC(=O)Nc2c(C)n(C)n(-c3ccccc3)c2=O)S(C)(=O)=O)c1 | -11.2% (inactive)
46 | CCOC(=O)C1CCCN(C(=O)Cn2ncc3c(=O)oc4ccc(C)cc4c32)C1 (stereo not drawn) | -24.9% (inactive)
47 | Cn1c(=O)c2c(nc(-n3ccnc3)n2Cc2ccc(Cl)cc2Cl)n(C)c1=O | -2.64% (inactive)
48 | CCOC(=O)c1ccc(NC(=O)C2CCN(S(=O)(=O)c3ccccc3)CC2)cc1 | -10.7% (inactive)
49 | COc1ccc(-c2c(C)oc3c(CN4CCCCC4C)c(O)ccc3c2=O)cc1OC (stereo not drawn) | -7.48% (inactive)
50 | CCCC(=N)C1=C(O)CC(CC(C)SCC)CC1=O (stereo not drawn) | 5.29% (inactive)
51 | NC(=O)C1CCN(C(=O)c2ccc(CS(=O)(=O)c3c(Cl)cccc3Cl)o2)CC1 | -0.415% (inactive)
52 | CC(C)Sc1nc2c(cnn2-c2ccc(F)cc2)c(=O)[nH]1 | -1.79% (inactive)
53 | COc1ccc(C(=O)Nc2ccc(S(=O)(=O)N3CCCCC3C)cc2)c(OC)c1OC (stereo not drawn) | -3.8% (inactive)
54 | COc1ccccc1N1CCN(Cc2cc(Br)c(O)c3ncccc23)CC1 | 98.6% (active)
55 | CCc1nc(N(CC)CC)c2oc3ccccc3c2n1 | -35.2% (inactive)
56 | Cc1cc(NC(=O)c2cc(CC(C)C)on2)no1 | -12.5% (inactive)
57 | CCOC(=O)CNC(=O)c1cn(CC(C)C)c(=O)c2cc(OC)c(OC)cc12 | -6.08% (inactive)
58 | Nc1c(C(=O)c2ccc(Br)s2)oc2ccccc12 | -4.51% (inactive)
59 | CCn1c(N)nc2c1c(=O)n(C)c(=O)n2C | -1.29% (inactive)

Row | Structure (SMILES) | growth inhibition
60 | COc1ccc(CNC(=O)CS(=O)Cc2nc(-c3ccccc3C)oc2C)cc1 (stereo not drawn) | 10.4% (inactive)
61 | CCNC(=O)Cc1ccc(NS(=O)(=O)c2ccc(F)cc2)cc1 | 13.8% (inactive)
62 | CCc1ccc(-c2nc(CN3CCCC(C(=O)O)C3)c(C)o2)cc1 (stereo not drawn) | -4.83% (inactive)
63 | Cc1nnc(SCCC(C)C)[nH]c1=O | 0.225% (inactive)
64 | O=C(Cn1c(S(=O)(=O)Cc2ccccc2)nc2ccccc21)N1CCCCC1 | 2.88% (inactive)
65 | COc1cc(C(=O)NCc2ccco2)c(Br)c(OC)c1OC | -12.5% (inactive)
66 | COc1ccc(O)c(-c2[nH]ncc2C(=O)c2ccccc2)c1 | -2.28% (inactive)
67 | Cc1ccc(Cl)cc1NC(=O)COC(=O)C1CCCC1 | -14.1% (inactive)
68 | Cc1cc(NCc2ccco2)nc2cc(O)ccc12 | -28.8% (inactive)
69 | CC(=O)c1c(N2CCN(c3ccccc3)CC2)nc(=S)n(-c2ccccc2)c1C | 15.2% (inactive)
70 | O=C(CSCC(=O)N1CCOCC1)Nc1nc(-c2ccc3c(c2)OCO3)cs1 | -3.92% (inactive)
71 | Cc1ccc(C(=O)N2CCN(C3CCCCC3)CC2)s1 | -0.76% (inactive)
72 | CC1=C(C(=O)OCc2ccccc2)C(c2ccco2)C2=C(CC(C)(C)CC2=O)N1 (stereo not drawn) | -7.33% (inactive)
73 | COC(=O)C1Sc2[nH]c(=O)sc2C(c2ccc(Cl)cc2)C1C(=O)OC (stereo not drawn) | -14.8% (inactive)
74 | CC12C(=O)N(c3ccccn3)C(=O)C1C1C=CC2C1 (stereo not drawn) | -4.06% (inactive)
75 | c1ccc(Cn2ncc3c(N4CCCCC4)ncnc32)cc1 | 8.13% (inactive)
76 | CCOc1ccccc1Nc1nnc(C)c(=O)[nH]1 | 5.76% (inactive)
77 | CCOCCCNC(=O)C(c1ccc(OC)cc1)N(Cc1ccc2c(c1)OCO2)C(=O)CNC(C)=O (stereo not drawn) | 3.73% (inactive)
78 | CCCCC(CC)C(=O)NCCc1ccc(S(N)(=O)=O)cc1 (stereo not drawn) | -4.13% (inactive)
